Like-named read-outs stand apart in the source and are kept apart here.

The subject of one assay is U-87 MG cells. The assay can be described thus: Peptide and peptide-platinate activity, modified MTT assay. The following applies: 24 hours, nonlinear curve fitting, n=3. It is filed as cell-based. An outline of the steps: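 They were plated at 50,000 cells/mL one day before, then exposed to a concentration series of test compound for 24 h. Viability relative to untreated control was read by modified MTT (Aqueous One). IC50 came from nonlinear curve fit. n≥3.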

Assay [1] concerns the target T1, MMP-2 (Homo sapiens, UniProt P08253).
T1 sequence (P08253 110-660): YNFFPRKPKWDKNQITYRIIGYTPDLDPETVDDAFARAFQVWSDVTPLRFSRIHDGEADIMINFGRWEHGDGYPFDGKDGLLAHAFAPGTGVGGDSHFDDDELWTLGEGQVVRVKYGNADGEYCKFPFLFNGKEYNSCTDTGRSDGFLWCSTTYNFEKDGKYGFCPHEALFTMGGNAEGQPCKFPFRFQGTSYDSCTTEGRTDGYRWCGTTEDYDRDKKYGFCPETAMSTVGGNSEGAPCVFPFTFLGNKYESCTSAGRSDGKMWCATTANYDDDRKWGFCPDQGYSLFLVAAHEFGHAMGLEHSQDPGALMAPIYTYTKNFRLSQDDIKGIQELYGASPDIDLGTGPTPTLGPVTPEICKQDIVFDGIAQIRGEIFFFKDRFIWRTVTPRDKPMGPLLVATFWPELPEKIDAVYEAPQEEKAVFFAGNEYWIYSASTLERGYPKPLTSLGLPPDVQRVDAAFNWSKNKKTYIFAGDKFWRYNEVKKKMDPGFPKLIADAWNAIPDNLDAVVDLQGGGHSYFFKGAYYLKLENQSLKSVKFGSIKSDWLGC
The following applies: cited from earlier work.

The target of another assay is MMP-9 (Homo sapiens, UniProt P14780). Nature of the assay: Peptide cleavage kinetics with activated MMP-9. The following applies: for Km / kcat: activated MMP-9 10 nM, Tris-HCl protease buffer pH 7.4, HPLC, n=3. Type of assay: biochemical. An outline of the steps: (§1)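 Reactions were stopped at set times with EDTA. Products were resolved by C18 reversed-phase HPLC (30–70% acetonitrile/0.1% TFA gradient, 15 min, 1 mL/min) with fluorescence and photodiode-array detection. Fragments were assigned against synthetic fragment retention times and confirmed by MALDI-MS. n≥3.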
Chain of MMP-9 (P14780 107-707 limits assumed): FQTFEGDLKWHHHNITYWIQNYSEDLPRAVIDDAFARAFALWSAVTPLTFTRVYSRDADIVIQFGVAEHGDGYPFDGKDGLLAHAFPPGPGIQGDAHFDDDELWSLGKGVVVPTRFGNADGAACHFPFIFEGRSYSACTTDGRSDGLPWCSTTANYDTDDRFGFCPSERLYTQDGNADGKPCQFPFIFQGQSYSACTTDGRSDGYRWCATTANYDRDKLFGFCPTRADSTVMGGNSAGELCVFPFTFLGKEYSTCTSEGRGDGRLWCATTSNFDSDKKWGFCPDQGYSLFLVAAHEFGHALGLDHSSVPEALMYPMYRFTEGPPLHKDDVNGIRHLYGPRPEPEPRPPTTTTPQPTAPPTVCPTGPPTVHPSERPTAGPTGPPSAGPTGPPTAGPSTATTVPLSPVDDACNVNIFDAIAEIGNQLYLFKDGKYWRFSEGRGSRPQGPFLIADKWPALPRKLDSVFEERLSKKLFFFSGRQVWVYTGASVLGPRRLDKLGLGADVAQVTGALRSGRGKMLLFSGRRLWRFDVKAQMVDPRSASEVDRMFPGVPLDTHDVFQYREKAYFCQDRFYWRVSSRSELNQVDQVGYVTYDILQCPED

Assay [2] concerns the target T1, MMP-2. Nature of the assay: Peptide cleavage kinetics with activated MMP-2. It is filed as biochemical. The following applies: for Km / kcat: activated MMP-2 10 nM, Tris-HCl protease buffer pH 7.4, HPLC, n=3. An outline of the steps:
as §1

In turn, `[Cl][Pt-2]([Cl])([Cl])[Cl].[K+].[K+]` [K2PtCl4, potassium tetrachloroplatinate] yielded an IC50 with U-87 MG cells of 70.7 ± 15 µM.

For `N.N.[Cl][Pt][Cl]` [cisplatin], half-maximal inhibition with U-87 MG cells (IC50) required 46.9 ± 15 µM.

With GPAGLLG, the cleavage site entry at MMP-2 [1] was “cleaved between glycine and leucine”.

In the case of K*AGLLC-CONH2, the Michaelis-Menten constant (Km) came out at 160 ± 100 µM on MMP-9 and 1400 ± 400 µM on MMP-2 [2]. Moreover, the kcat on MMP-9 stood at 0.04 ± 0.01 s⁻¹; on MMP-2 [2], 0.24 ± 0.08 s⁻¹.

For the compound K*PAGLLGC-CONH2, the Km on MMP-9 came to 400 ± 100 µM; at MMP-2 [2], 1000 ± 500 µM. Besides, the figures for the kcat at MMP-9 and at MMP-2 [2] were 9.6 ± 2.1 s⁻¹ and 10.7 ± 4.8 s⁻¹, respectively. Moreover, the cleavage site result on MMP-9 (cleaved with MMP-9 for 2 hours, HPLC comparison with synthesized fragment K*PAG) was “cleaved between glycine and leucine”; at MMP-2 [2] (cleaved with MMP-2 for 2 hours, HPLC comparison with synthesized fragment K*PAG), “cleaved between glycine and leucine”.

The values are drawn from article PMC2592099 (Peptides, 2008).
